The source made the active and inactive calls. No cut-off for these calls is given here.
How the values were obtained:
[1] = Cytotoxicity against human SF539 cells after 48 hrs by SRB assay; assay type: functional; conditions: SF-539, 48 h
Method in brief: (§1)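 NCI-60 five-dose screen: compounds dissolved in DMSO/H2O, tested at five 10-fold dilutions (10^-4 to 10^-8 M) for 48 h. Growth measured by sulforhodamine B optical density at time zero and after 48 h drug or vehicle exposure. Percentage growth calculated relative to control. GI50 is the molar concentration giving 50% reduction in net cell growth versus day-0 cell numbers.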

[2] = Cytotoxicity against human MOLT4 cells after 48 hrs by SRB assay; assay type: functional; conditions: MOLT-4, 48 h; method in brief: as §1
[3] = Cytotoxicity against human OVCAR8 cells after 48 hrs by SRB assay; assay type: functional; conditions: OVCAR-8, 48 h; method in brief: as §1
MDA-MB-435 = assay: Cytotoxicity against human MDA-MB-435 cells after 48 hrs by SRB assay; assay type: functional; conditions: MDA-MB-435, 48 h; method in brief: as §1
[4] = Cytotoxicity against human NCI-ADR-RES cells after 48 hrs by SRB assay; assay type: functional; method in brief: as §1
[5] = Cytotoxicity against human PC3 cells after 48 hrs by SRB assay; assay type: functional; conditions: PC-3, 48 h; method in brief: as §1
[6] = Cytotoxicity against human DU145 cells after 48 hrs by SRB assay; assay type: functional; conditions: DU-145, 48 h; method in brief: as §1
786-0 = assay: Cytotoxicity against human 786-0 cells after 48 hrs by SRB assay; assay type: functional; conditions: 786-0, 48 h; method in brief: as §1
[7] = Cytotoxicity against human IGROV1 cells after 48 hrs by SRB assay; assay type: functional; conditions: IGROV-1, 48 h
Method in brief: (§2)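 NCI-60 five-dose screen: compounds in DMSO/H2O tested at 10^-4 to 10^-8 M (10-fold steps) for 48 h. Cell mass read by sulforhodamine B optical density at time zero and after exposure to compound or vehicle. GI50 is the concentration giving 50% reduction in net cell growth relative to day-0 cell numbers.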

[8] = Cytotoxicity against human HL-60(TB) cells after 48 hrs by SRB assay; assay type: functional; conditions: HL-60, 48 h; method in brief: as §1
[9] = Cytotoxicity against human HCC2998 cells after 48 hrs by SRB assay; assay type: functional; conditions: HCC 2998, 48 h; method in brief: as §1
[10] = Cytotoxicity against human SW620 cells after 48 hrs by SRB assay; assay type: functional; conditions: SW-620, 48 h; method in brief: as §1
[11] = Cytotoxicity against human TK10 cells after 48 hrs by SRB assay; assay type: functional; conditions: TK-10, 48 h
Method in brief: (§3)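 NCI-60 five-dose screen. Compounds dissolved in DMSO/H2O and tested at five 10-fold dilutions (10^-4 to 10^-8 M) for 48 h. Growth read by sulforhodamine B optical density at time zero and after 48 h of exposure to compound or vehicle. Percent growth calculated against control. GI50 is the molar concentration giving 50% reduction in net cell growth relative to cell number on day 0.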

[12] = Cytotoxicity against human Caki1 cells after 48 hrs by SRB assay; assay type: functional; conditions: CAKI-1, 48 h; method in brief: as §1
A549 = assay: Cytotoxicity against human A549 cells after 48 hrs by SRB assay; assay type: functional; conditions: A549, 48 h; method in brief: as §1
KM12 = assay: Cytotoxicity against human KM12 cells after 48 hrs by SRB assay; assay type: functional; conditions: KM12, 48 h; method in brief: as §1
MDA-MB-231 = assay: Cytotoxicity against human MDA-MB-231 cells after 48 hrs by SRB assay; assay type: functional; conditions: MDA-MB-231, 48 h; method in brief: as §1
[13] = Cytotoxicity against human UO31 cells after 48 hrs by SRB assay; assay type: functional; conditions: UO-31, 48 h; method in brief: as §3
SK-MEL-5 = assay: Cytotoxicity against human SK-MEL-5 cells after 48 hrs by SRB assay; assay type: functional; conditions: SK-MEL-5, 48 h; method in brief: as §1
ACHN = assay: Cytotoxicity against human ACHN cells after 48 hrs by SRB assay; assay type: functional; method in brief: as §1
MCF7 = assay: Cytotoxicity against human MCF7 cells after 48 hrs by SRB assay; assay type: functional; conditions: MCF7, 48 h; method in brief: as §1
NCI-H522 = assay: Cytotoxicity against human NCI-H522 cells after 48 hrs by SRB assay; assay type: functional; conditions: NCI-H522, 48 h; method in brief: as §1
SK-MEL-2 = assay: Cytotoxicity against human SK-MEL-2 cells after 48 hrs by SRB assay; assay type: functional; conditions: SK-MEL-2, 48 h; method in brief: as §1
[14] = Cytotoxicity against human RPMI8226 cells after 48 hrs by SRB assay; assay type: functional; conditions: RPMI-8226, 48 h; method in brief: as §1
K562 = assay: Cytotoxicity against human K562 cells after 48 hrs by SRB assay; assay type: functional; conditions: K562, 48 h; method in brief: as §1
A498 = assay: Cytotoxicity against human A498 cells after 48 hrs by SRB assay; assay type: functional; conditions: A498, 48 h; method in brief: as §1
NCI-H226 = assay: Cytotoxicity against human NCI-H226 cells after 48 hrs by SRB assay; assay type: functional; conditions: NCI-H226, 48 h; method in brief: as §1
CCRF-CEM = assay: Cytotoxicity against human CCRF-CEM cells after 48 hrs by SRB assay; assay type: functional; method in brief: as §1
[15] = Cytotoxicity against human COLO205 cells after 48 hrs by SRB assay; assay type: functional; conditions: COLO 205, 48 h; method in brief: as §1
[16] = Cytotoxicity against human HOP62 cells after 48 hrs by SRB assay; assay type: functional; conditions: HOP-62, 48 h; method in brief: as §2
NCI-H460 = assay: Cytotoxicity against human NCI-H460 cells after 48 hrs by SRB assay; assay type: functional; conditions: NCI-H460, 48 h; method in brief: as §1
MDA-MB-468 = assay: Cytotoxicity against human MDA-MB-468 cells after 48 hrs by SRB assay; assay type: functional; conditions: MDA-MB-468, 48 h; method in brief: as §1
[17] = Cytotoxicity against human HCT116 cells after 48 hrs by SRB assay; assay type: functional; conditions: HCT-116, 48 h; method in brief: as §1
[18] = Cytotoxicity against human SKOV3 cells after 48 hrs by SRB assay; assay type: functional; conditions: SK-OV-3, 48 h; method in brief: as §1
[19] = Cytotoxicity against human OVCAR5 cells after 48 hrs by SRB assay; assay type: functional; conditions: OVCAR-5, 48 h; method in brief: as §1
[20] = Cytotoxicity against human OVCAR3 cells after 48 hrs by SRB assay; assay type: functional; conditions: OVCAR-3, 48 h; method in brief: as §1
[21] = Cytotoxicity against human HCT15 cells after 48 hrs by SRB assay; assay type: functional; conditions: HCT-15, 48 h; method in brief: as §1
[22] = Cytotoxicity against human BT549 cells after 48 hrs by SRB assay; assay type: functional; conditions: BT-549, 48 h; method in brief: as §1
Tubulin (Sus scrofa) = Tubulin (Sus scrofa) (UniProt P02554+P02550); assay: Inhibition of porcine brain tubulin polymerization at 200 uM by spectrophotometric analysis
Chain of Tubulin (Sus scrofa) (P02550 whole entry, looked up): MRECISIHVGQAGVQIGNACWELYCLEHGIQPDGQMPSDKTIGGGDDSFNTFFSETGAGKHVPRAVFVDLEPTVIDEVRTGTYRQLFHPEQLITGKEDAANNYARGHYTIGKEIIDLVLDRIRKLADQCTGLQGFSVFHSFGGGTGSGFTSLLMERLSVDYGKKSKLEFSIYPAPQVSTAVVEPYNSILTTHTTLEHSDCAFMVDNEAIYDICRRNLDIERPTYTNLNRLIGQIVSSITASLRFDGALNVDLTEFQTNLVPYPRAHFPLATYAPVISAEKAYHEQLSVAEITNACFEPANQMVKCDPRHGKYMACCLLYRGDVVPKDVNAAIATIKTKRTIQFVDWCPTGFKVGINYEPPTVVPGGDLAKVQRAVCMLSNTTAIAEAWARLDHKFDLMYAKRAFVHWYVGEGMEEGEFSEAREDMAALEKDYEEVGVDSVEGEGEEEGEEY
Chain of Tubulin (Sus scrofa) (P02554 whole entry, looked up): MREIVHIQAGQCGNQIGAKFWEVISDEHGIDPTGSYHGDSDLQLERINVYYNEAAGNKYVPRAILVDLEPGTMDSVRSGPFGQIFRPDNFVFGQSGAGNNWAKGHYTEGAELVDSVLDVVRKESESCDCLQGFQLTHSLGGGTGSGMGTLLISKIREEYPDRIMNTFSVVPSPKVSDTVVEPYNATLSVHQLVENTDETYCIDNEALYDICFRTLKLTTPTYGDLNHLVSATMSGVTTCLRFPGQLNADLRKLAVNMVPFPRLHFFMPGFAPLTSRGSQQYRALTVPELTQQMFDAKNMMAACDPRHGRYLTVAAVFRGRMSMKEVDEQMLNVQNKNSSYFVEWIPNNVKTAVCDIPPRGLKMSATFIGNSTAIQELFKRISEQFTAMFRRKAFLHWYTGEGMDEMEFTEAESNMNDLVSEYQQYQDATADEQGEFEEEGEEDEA

T47D = assay: Cytotoxicity against human T47D cells after 48 hrs by SRB assay; assay type: functional; method in brief: as §3
SK-MEL-28 = assay: Cytotoxicity against human SK-MEL-28 cells after 48 hrs by SRB assay; assay type: functional; conditions: SK-MEL-28, 48 h; method in brief: as §1
Malme-3M = assay: Cytotoxicity against human MALME-3M cells after 48 hrs by SRB assay; assay type: functional; method in brief: as §2
U-251 = assay: Cytotoxicity against human U251 cells after 48 hrs by SRB assay; assay type: functional; conditions: U-251, 48 h; method in brief: as §3
[23] = Cytotoxicity against human UACC62 cells after 48 hrs by SRB assay; assay type: functional; conditions: UACC-62, 48 h; method in brief: as §3
M14 = assay: Cytotoxicity against human M14 cells after 48 hrs by SRB assay; assay type: functional; conditions: M14, 48 h; method in brief: as §1
NCI-H23 = assay: Cytotoxicity against human NCI-H23 cells after 48 hrs by SRB assay; assay type: functional; conditions: NCI-H23, 48 h; method in brief: as §1
[24] = Cytotoxicity against human LOXIMVI cells after 48 hrs by SRB assay; assay type: functional; conditions: LOX IMVI; method in brief: as §1
[25] = Cytotoxicity against human Hs 578T cells after 48 hrs by SRB assay; assay type: functional; method in brief: as §1
[26] = Cytotoxicity against human SF268 cells after 48 hrs by SRB assay; assay type: functional; conditions: SF-268, 48 h; method in brief: as §1
[27] = Cytotoxicity against human UACC257 cells after 48 hrs by SRB assay; assay type: functional; conditions: UACC-257, 48 h; method in brief: as §3
[28] = Cytotoxicity against human RXF393 cells after 48 hrs by SRB assay; assay type: functional; conditions: RXF 393, 48 h; method in brief: as §1
HT-29 = assay: Cytotoxicity against human HT-29 cells after 48 hrs by SRB assay; assay type: functional; conditions: HT-29, 48 h; method in brief: as §1
[29] = Cytotoxicity against human SNB19 cells after 48 hrs by SRB assay; assay type: functional; conditions: SNB-19, 48 h; method in brief: as §1
EKVX = assay: Cytotoxicity against human EKVX cells after 48 hrs by SRB assay; assay type: functional; method in brief: as §2
[30] = Cytotoxicity against human SF295 cells after 48 hrs by SRB assay; assay type: functional; conditions: SF-295, 48 h; method in brief: as §1
[31] = Cytotoxicity against human HOP92 cells after 48 hrs by SRB assay; assay type: functional; conditions: HOP-92, 48 h; method in brief: as §1

## COc1cc(-c2nn(C)nc2-c2cc3ccccc3s2)cc(OC)c1OC
[1]
  GI50: 149 nM
[2]
  GI50: 333 nM
[3]
  GI50: 352 nM
MDA-MB-435
  GI50: 25 nM
[4]
  GI50: 103 nM
[5]
  GI50: 77 nM
[6]
  GI50: 263 nM
786-0
  GI50: 312 nM
[7]
  GI50: 707 nM
[8]
  GI50: 48 nM
[9]
  GI50: 407 nM
[10]
  GI50: 63 nM
[11]
  GI50: 578 nM
[12]
  GI50: 3770 nM
A549
  GI50: 167 nM
KM12
  GI50: 54 nM
MDA-MB-231
  GI50: 1600 nM
[13]
  GI50: 744 nM
SK-MEL-5
  GI50: 225 nM
ACHN
  GI50: 294 nM
MCF7
  GI50: 40 nM
NCI-H522
  GI50: 23 nM
SK-MEL-2
  GI50: 59 nM
[14]
  GI50: 362 nM
K562
  GI50: 42 nM
A498
  GI50: 41 nM
NCI-H226
  GI50: > 100000 nM
CCRF-CEM
  GI50: 220 nM
[15]
  GI50: 82 nM
[16]
  GI50: 553 nM
NCI-H460
  GI50: 69 nM
MDA-MB-468
  GI50: 82 nM
[17]
  GI50: 73 nM
[18]
  GI50: 311 nM
[19]
  GI50: 2360 nM
[20]
  GI50: 354 nM
[21]
  GI50: 58 nM
[22]
  GI50: 422 nM
Tubulin (Sus scrofa)
  inhibition: inactive
T47D
  GI50: > 100000 nM
SK-MEL-28
  GI50: 13000 nM
Malme-3M
  GI50: 16900 nM
U-251
  GI50: 78 nM
[23]
  GI50: 53 nM
M14
  GI50: 76 nM
NCI-H23
  GI50: 392 nM
[24]
  GI50: 168 nM
[25]
  GI50: 270 nM
[26]
  GI50: 630 nM
[27]
  GI50: 51600 nM
[28]
  GI50: 286 nM
HT-29
  GI50: 55 nM
[29]
  GI50: 254 nM
EKVX
  GI50: 466 nM
[30]
  GI50: 36 nM
[31]
  GI50: 80 nM

Reference: ChEMBL document CHEMBL3751743, “Synthesis and anti-cancer screening of novel heterocyclic-(2H)-1,2,3-triazoles as potential anti-cancer agents” (Medchemcomm, 2015)
